From ChEMBL document CHEMBL2062496, “Identification of a sirtuin 3 inhibitor that displays selectivity over sirtuin 1 and 2” (Eur J Med Chem, 2012)
The source made the active and inactive calls. The rule behind the calls is not given here.

How the values were obtained:
UO-31 = experiment: Growth of human UO31 cells assessed as cell growth at 10 uM after 48 hrs by MTT assay; conditions: UO-31, 48 h
HCC 2998 = experiment: Growth inhibition of human HCC2998 cells assessed as cell growth at 10 uM after 48 hrs by MTT assay; values are per cent of control; conditions: HCC 2998, 48 h
SK-MEL-28 [1] = experiment: Effect on ATP level in human SK-MEL-28 cells maintained in medium containing GF and glucose at 100 uM after 24 hrs by luciferase-based assay; assay type: functional, cell-based
In short: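 SK-MEL-28 cells in DMEM with 10% FBS, grown 24 h in 96-well plates in regular medium (growth factors, glucose), with or without compound at 100 µM. Antimycin served as positive control. Cellular ATP was released with a somatic cell releasing reagent and read by luciferase/luciferin bioluminescence. Mean ± S.E.M. of 10–14 replicates from 3 separate experiments.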

A549 = experiment: Growth of human A549/ATCC cells assessed as cell growth at 10 uM after 48 hrs by MTT assay; conditions: A549, 48 h
786-0 = experiment: Growth inhibition of human 786-0 cells assessed as cell growth at 10 uM after 48 hrs by MTT assay; values are per cent of control; conditions: 786-0, 48 h
UACC-62 = experiment: Growth inhibition of human UACC62 cells assessed as cell growth at 10 uM after 48 hrs by MTT assay; values are per cent of control; conditions: UACC-62, 48 h
KM12 = experiment: Growth inhibition of human KM12 cells assessed as cell growth at 10 uM after 48 hrs by MTT assay; values are per cent of control; conditions: KM12, 48 h
OVCAR-4 = experiment: Growth of human OVCAR4 cells assessed as cell growth at 10 uM after 48 hrs by MTT assay; conditions: OVCAR-4, 48 h
HCT-116 = experiment: Growth inhibition of human HCT116 cells assessed as cell growth at 10 uM after 48 hrs by MTT assay; values are per cent of control; conditions: HCT-116, 48 h
NCI-H460 = experiment: Growth inhibition of human NCI-H460 cells assessed as cell growth at 10 uM after 48 hrs by MTT assay; values are per cent of control; conditions: NCI-H460, 48 h
SF-295 = experiment: Growth inhibition of human SF295 cells assessed as cell growth at 10 uM after 48 hrs by MTT assay; values are per cent of control; conditions: SF-295, 48 h
NCI-H226 = experiment: Growth of human NCI-H226 cells assessed as cell growth at 10 uM after 48 hrs by MTT assay; conditions: NCI-H226, 48 h
SK-MEL-28 [2] = experiment: Increase in superoxide level in human SK-MEL-28 cells at 100 uM maintained in Locke's solution after 24 hrs by DHE-based fluorescence assay in absence of GF and glucose; assay type: functional, cell-based
In short: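 SK-MEL-28 cells held 24 h in Locke's balanced saline without glucose or serum, with or without 100 µM compound; antimycin was the positive control. Cells were PBS-washed and labelled at 37 °C with DHE (10 µmol/L, 1% DMSO) in Locke's containing 5 mmol/L pyruvate for 40 min. They were then iced, trypsinized and read by FACS as MFI of 10,000 cells, autofluorescence-corrected; 3–4 separate experiments.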

SK-MEL-5 = experiment: Growth inhibition of human SK-MEL-5 cells assessed as cell growth at 10 uM after 48 hrs by MTT assay; values are per cent of control; conditions: SK-MEL-5, 48 h
NCI-H23 = experiment: Growth inhibition of human NCI-H23 cells assessed as cell growth at 10 uM after 48 hrs by MTT assay; values are per cent of control; conditions: NCI-H23, 48 h
IGROV-1 = experiment: Growth inhibition of human IGROV1 cells assessed as cell growth at 10 uM after 48 hrs by MTT assay; values are per cent of control; conditions: IGROV-1, 48 h
RPMI-8226 = experiment: Growth inhibition of human RPMI8226 cells assessed as cell growth at 10 uM after 48 hrs by MTT assay; values are per cent of control; conditions: RPMI-8226, 48 h
[3] = Growth inhibition of human NCI-ADR-RES cells assessed as cell growth at 10 uM after 48 hrs by MTT assay; values are per cent of control
HL-60(TB) = experiment: Growth inhibition of human HL-60(TB) cells assessed as cell growth at 10 uM after 48 hrs by MTT assay; assay type: functional; conditions: HL-60, 48 h, read-out: GI
K562 = experiment: Growth inhibition of human K562 cells assessed as cell growth at 10 uM after 48 hrs by MTT assay; values are per cent of control; conditions: K562, 48 h
MDA-MB-435 = experiment: Growth inhibition of human MDA-MB-435 cells assessed as cell growth at 10 uM after 48 hrs by MTT assay; values are per cent of control; conditions: MDA-MB-435, 48 h
SR = experiment: Growth inhibition of human SR cells assessed as cell growth at 10 uM after 48 hrs by MTT assay; values are per cent of control
BT-549 = experiment: Growth inhibition of human BT549 cells assessed as cell growth at 10 uM after 48 hrs by MTT assay; values are per cent of control; conditions: BT-549, 48 h
LOX IMVI = experiment: Growth inhibition of human LOXIMVI cells assessed as cell growth at 10 uM after 48 hrs by MTT assay; values are per cent of control
HT-29 = experiment: Growth inhibition of human HT-29 cells assessed as cell growth at 10 uM after 48 hrs by MTT assay; values are per cent of control; conditions: HT-29, 48 h
MCF7 = experiment: Growth inhibition of human MCF7 cells assessed as cell growth at 10 uM after 48 hrs by MTT assay; values are per cent of control; conditions: MCF7, 48 h
OVCAR-5 = experiment: Growth inhibition of human OVCAR5 cells assessed as cell growth at 10 uM after 48 hrs by MTT assay; values are per cent of control; conditions: OVCAR-5, 48 h

In the case of `c1cncc(-c2cnn[nH]2)c1`, the growth, % of control at 10 µM (UO-31) is reported as 76%, the growth, % of control at 10 µM (HCC 2998) is reported as 77.3% and the Activity (SK-MEL-28 [1]) is reported as “inactive”. The growth, % of control at 10 µM (A549) was 101%, the growth, % of control at 10 µM (786-0) was 104% and the growth, % of control at 10 µM (UACC-62) was 90.7%. For the same compound, the growth, % of control at 10 µM (KM12) was 116%, the growth, % of control at 10 µM (OVCAR-4) was 47.4% and the growth, % of control at 10 µM (HCT-116) was 82.4%. It also gave a growth, % of control at 10 µM (NCI-H460) of 115%, a growth, % of control at 10 µM (SF-295) of 107% and a growth, % of control at 10 µM (NCI-H226) of 80.6%. For the same compound, the Activity (SK-MEL-28 [2]) was “Active”, the growth, % of control at 10 µM (SK-MEL-5) was 103% and the growth, % of control at 10 µM (NCI-H23) was 89.6%. It also gave a growth, % of control at 10 µM (IGROV-1) of 113%, a growth, % of control at 10 µM (RPMI-8226) of 66.9% and a growth, % of control at 10 µM [3] of 71.3%. It also gave an inhibition of growth at 10 µM (HL-60(TB)) of 92.9%, a growth, % of control at 10 µM (K562) of 75.2% and a growth, % of control at 10 µM (MDA-MB-435) of 56%. It also gave a growth, % of control at 10 µM (SR) of 97.3%, a growth, % of control at 10 µM (BT-549) of 97.7% and a growth, % of control at 10 µM (LOX IMVI) of 102%. For the same compound, the growth, % of control at 10 µM (HT-29) was 39.9%, the growth, % of control at 10 µM (MCF7) was 117% and the growth, % of control at 10 µM (OVCAR-5) was 100%.
